MPTP inh = inhibitors of mitochondrial permeability transition pore. isolated mouse mitochondria, Ca2+ swelling absorbance, 30 min. inhibition, % at 10 µM. 360,000 tested, 1.4% active;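 active means inhibition of 50% or more, scaled per plate between neutral and stimulator controls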;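 further: 0% = DMSO wells given calcium and 100% = 1 mM EGTA wells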
SENP1 FRET inh = blocks the human SENP1 SUMO protease catalytic domain; 360,000 tested, 0.21% active; Q9P0U3; recombinant SENP1 catalytic domain, CyPet-SUMO1-YPet FRET cleavage; inhibition, % at 10 µM; AID 624204;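 active means inhibition at least 30% at 10 µM, raw YFP signal under a set limit, fluorescence ratio 0.5 to 1.5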;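 further: 0% = enzyme with DMSO and 100% = no enzyme wells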
Target sequence (Q9P0U3 419-644 limits assumed): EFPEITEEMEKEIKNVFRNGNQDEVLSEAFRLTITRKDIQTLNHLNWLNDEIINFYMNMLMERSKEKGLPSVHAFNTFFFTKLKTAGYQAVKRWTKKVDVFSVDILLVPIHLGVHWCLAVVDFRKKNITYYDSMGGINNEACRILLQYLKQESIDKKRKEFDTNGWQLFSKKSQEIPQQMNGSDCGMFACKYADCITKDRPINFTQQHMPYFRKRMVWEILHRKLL
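System: Recombinant human SENP1 catalytic domain, His6-tagged | Incubation: Enzyme reaction for 50 min at room temperature, dark | Medium: Tris pH 8 with BME, BSA, NP40 and catalase | Also added: 25 nM SUMO1 FRET substrate | Compound: 10 µM single point, 0.5% DMSO | Measured by: FRET fluorescence in CFP and YFP emission channels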
EBI2 block = EBI2 (human) antagonism. P32249. EBI2 beta-arrestin recruitment, luminescence, 7a,25-OHC stimulated. inhibition, % at 5 µM. 360,000 tested, 0.81% active. AID 651636; in the data active means inhibition above about 38%;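 further: enzyme fragment complementation signal reports receptor beta-arrestin coupling in cells; 0% = agonist plus DMSO wells and 100% = wells without agonist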
NR3A LBD binder = NR3A (human) ligand-binding domain modulation; NR3A LBD differential scanning fluorimetry, Tm shift; 0% = protein alone, 100% = glycine-bound protein; Tm shift relative to glycine control, % at 25 µM; 340,000 tested, 2.5% active;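 active means melting temperature shift of at least 10% of the positive control shift, at one fixed dose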
Rh123 counter = membrane potential counter-screen of mitochondrial pore inhibitors | shares compounds with MPTP inh | isolated mitochondria, Rhodamine 123 fluorescence | inhibition, % at 10 µM | 5,000 tested, 78% active; in the data active means inhibition above about 22%;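 further: 0% = DMSO vehicle and 100% = positive control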
MPTP swell DR = dose response confirmation of mitochondrial permeability transition pore inhibitors. shares compounds with MPTP inh. isolated mitochondria swelling, absorbance. IC50, µM. 780 tested, 58% active; in the data active means IC50 below about 20 µM
MPTP cs DR = MPTP inhibitor counter-screen activity, dose response; shares compounds with MPTP inh; isolated mitochondria counterscreen, fluorescence read-out; IC50, µM; AID 651564; 780 tested, 49% active; in the data active means IC50 below about 80 µM
Starred values were filed as active, the others as inactive; / = not tested or not shown. Most compounds without a hit are left out; they make up all but 4.4% or so of the library.

SMILES	MPTP inh	SENP1 FRET inh	EBI2 block	NR3A LBD binder	Rh123 counter	others
CC(=O)c1c(C)[nH]c(C(=O)OCn2nnc3ccccc3c2=O)c1C	1.2	2.2	-8.5	-0.6	/
CCCc1c(NC(=O)Nc2ccc(F)cc2)cnn1-c1ccc(Cl)cc1	87.6*	1.0	1.0	2.2	73.6*
COC(=O)N/N=C/c1cccc([N+](=O)[O-])c1	1.6	1.0	1.7	-1.9	/
CCCc1ccc(Oc2cn[nH]c2-c2ccc(O)c(C)c2O)cc1	88.9*	-1.5	7.1	7.4	83.1*
CCOc1ccc2nc(NC3=NC(C)(C)C=C(C)N3)nc(C)c2c1	86.2*	-15.9	4.0	-1.2	85.0*
CCOC(=O)c1ccc(NC(=O)CCc2nc(-c3ccccc3Cl)no2)cc1	89.0*	-1.0	9.1	2.5	75.6*
O=C(CN1CCN(c2ccccc2O)CC1)Nc1ccc2c(c1)OCCCO2	-1.2	-0.9	-6.3	0.2	/
O=C(Nc1ccccc1)Nc1ccc2ccccc2c1	87.0*	2.2	1.1	25.8*	83.2*
CCc1nc2ccccc2n1CC1CC1(Cl)Cl (stereo not drawn)	1.8	-0.1	10.4	-0.9	/
c1ccc(OCCSc2nc3ccccc3o2)cc1	0.7	0.2	-4.5	1.3	/
Cc1cc(NC(=O)CSCC(=O)N(C)Cc2ccc(Cl)cc2Cl)no1	0.4	1.3	-8.1	1.9	/
O=C(O)CCC(=O)N1N=C(c2ccc(Br)cc2)CC1c1cccs1 (stereo not drawn)	81.3*	0.9	-11.1	-0.2	3.0	MPTP swell DR=>100;MPTP cs DR=>80
CC(=O)c1ccc(NS(=O)(=O)c2ccc3ccccc3c2)cc1	1.8	0.0	-3.9	-13.4	/
COCCCN1C(=O)C(CC(=O)NCc2cccs2)CC(C(=O)N2CCCCCC2)=C1C (stereo not drawn)	0.7	2.4	0.6	/	/
COCCn1c(SCC(=O)NC2CCCC2)nc2c(c1=O)SCC2	-0.6	-1.4	2.9	1.8	/
O=C(COC(=O)Cc1ccc(Br)cc1)NCc1ccc(F)cc1	-2.1	4.7	7.0	2.0	/
O=C(Nc1ccc(F)cc1)Nc1ccc2c(c1)CCC2	23.3	0.9	-8.3	8.5	/
O=C(Nc1cccc(Cl)c1)c1ccc(F)c(S(=O)(=O)NCc2cccs2)c1	77.2*	1.5	-1.9	13.4*	84.3*
COc1cc(C(=O)Nc2sc3c(c2C(=O)O)CCC(C)C3)cc(OC)c1OC (stereo not drawn)	3.2	-1.7	3.6	0.6	/
O=C(Nc1cccc(S(=O)(=O)Nc2ccc(Cl)cc2)c1)c1ccc(Cl)nc1	92.0*	0.1	-1.4	21.2*	80.2*
CNC(=O)C1C2C=CC3(O2)C1C(=O)N(C1CC1)C3C(=O)NCc1ccc(OC)cc1 (stereo not drawn)	-2.1	-1.0	-1.4	1.7	/
CCN(CC)C(=O)CSc1nc2ccccc2c(=O)[nH]1	66.0*	3.2	6.0	-0.1	-1.2	MPTP swell DR=>100;MPTP cs DR=>80
CC1CCCCN1C(=O)COC(=O)CNC(=O)c1ccc(Cl)cc1Cl (stereo not drawn)	-1.6	1.2	-1.1	-0.4	/
CC(=O)Nc1ccc(S(=O)(=O)Nc2nc3ccc(C)cc3s2)cc1	0.6	1.3	0.1	-4.5	/
O=C(NCCCNc1ccc(C(F)(F)F)cc1[N+](=O)[O-])c1ccc(Cl)cc1	57.9*	6.3	8.0	5.8	73.9*
SMILES	MPTP inh	SENP1 FRET inh	EBI2 block	NR3A LBD binder	Rh123 counter	others
O=C(Nc1ccc(Br)cc1)c1cccc(S(=O)(=O)Nc2cnc3ccccc3c2)c1	107.7*	0.8	-12.4	41.1*	74.5*
COc1ccccc1CNc1nc(NCc2ccc(C)cc2C)c2sccc2n1	66.8*	3.9	-31.7	/	101.5*
O=C(Cc1cccs1)Nc1cccc(-c2nc3cc4ccccc4cc3[nH]2)c1	90.0*	-3.0	16.7	28.4*	37.0*
CCOc1ccc2nc(SCC(=O)Nc3ccc4c(c3)OCO4)sc2c1	75.3*	0.1	5.0	19.1*	69.0*
O=C(CN(C(=O)c1ccccc1Cl)C1CCCCC1)Nc1ccc(Cl)c([N+](=O)[O-])c1	87.9*	-19.0	22.7	3.8	79.7*
O=C(Nc1ccc(Oc2ccc(Cl)cc2)c(Cl)c1)c1cc(I)cc(I)c1O	105.9*	-4.6	13.5	31.1*	74.4*
Cc1c(C(=O)Nc2cccc([N+](=O)[O-])c2)csc1-c1ccccc1	84.6*	1.4	22.4	12.8*	89.0*
CC(Cl)=CCn1c(NCCc2ccccc2)nc2c1c(=O)n(C)c(=O)n2C	71.0*	-1.2	16.0	/	76.0*

Screening data from PubChem BioAssay.
